Assay results from ChEMBL document CHEMBL1938298, “Synthesis and characterization of [¹²⁵I]2-iodo N-[(S)-{(S)-1-methylpiperidin-2-yl}(phenyl)methyl]3-trifluoromethyl-benzamide as novel imaging probe for glycine transporter 1” (Bioorg Med Chem, 2011).
The source made the active and inactive calls. The rule behind the calls is not given here.

Key:
[1] = biological target: T1, Sodium- and chloride-dependent glycine transporter 1 (Rattus norvegicus) (UniProt P28572); experiment: Binding affinity to GlyT1 in rat brain striatum at 0.03 to 0.04 nM preincubated for 20 mins in binding buffer before compound addition measured after 30 mins by autoradiography in presence of 10 mM GlyT1 substrate glycine relative to control; type: tissue-based; details: tested as the 125I-labelled form
T1 sequence (whole entry): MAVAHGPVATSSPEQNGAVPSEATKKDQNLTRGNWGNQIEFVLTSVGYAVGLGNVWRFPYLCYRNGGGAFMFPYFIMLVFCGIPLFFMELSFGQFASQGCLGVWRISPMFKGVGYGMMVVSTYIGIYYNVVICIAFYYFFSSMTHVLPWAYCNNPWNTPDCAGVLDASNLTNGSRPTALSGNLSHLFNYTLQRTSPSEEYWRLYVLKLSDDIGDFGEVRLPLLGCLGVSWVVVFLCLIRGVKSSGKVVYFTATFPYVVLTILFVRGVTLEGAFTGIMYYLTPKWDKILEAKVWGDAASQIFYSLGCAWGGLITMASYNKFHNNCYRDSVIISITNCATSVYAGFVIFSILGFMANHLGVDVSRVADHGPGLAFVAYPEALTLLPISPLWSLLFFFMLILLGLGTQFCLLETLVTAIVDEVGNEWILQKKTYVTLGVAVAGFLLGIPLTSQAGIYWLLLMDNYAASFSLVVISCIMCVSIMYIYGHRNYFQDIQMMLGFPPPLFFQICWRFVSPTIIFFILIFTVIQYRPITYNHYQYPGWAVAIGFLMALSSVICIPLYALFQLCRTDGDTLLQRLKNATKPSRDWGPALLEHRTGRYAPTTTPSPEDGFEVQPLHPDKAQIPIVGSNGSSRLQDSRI

[2] = biological target: T1, Sodium- and chloride-dependent glycine transporter 1 (Rattus norvegicus); experiment: Binding affinity to GlyT1 in rat brain corpus callosum at 0.03 to 0.04 nM preincubated for 20 mins in binding buffer before compound addition measured after 30 mins by autoradiography in presence of 0.01 mM NMDA receptor glycine site antagonist L-701,324 relative to control; type: tissue-based; details: tested as the 125I-labelled form
Outline: (§1)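 Rat brain sagittal sections (20 µm) preincubated 20 min at 25 °C in Tris-HCl buffer pH 7.5 (NaCl, KCl, MgCl2, CaCl2), then 30 min at 25 °C with [125I] tracer (100 kBq, 0.03–0.04 nM) plus competitor (10 µM; glycine 1 or 10 mM). Cold washes, imaging plate 3 days, ROI PSL minus background per mm². % control from ≥triplicate slices, three rats.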

Mus musculus [3] = experiment: In vivo binding affinity to GlyT1 in ddY mouse brain hippocampus at 33.3 kBq, iv after 60 mins in presence of nonradioactive compound 2 mg/kg, iv administered 15 mins prior to compound administration relative to control; type: functional, organism-based; parameters: dose 2 mg/kg; details: tested as the 125I-labelled form
Outline: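 Male ddY mice (6 W, 30–35 g) were given [125I]5 (ca. 33.3 kBq, 0.1 mL) iv via tail vein. Blocker (2 mg/kg in 30% DMSO/saline) was given iv 15 min before the tracer. Mice were killed 30 or 60 min after injection and the brain regions were dissected and weighed. Gamma counting gave % dose/g, compared with control; n = 5–6.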

[4] = biological target: T1, Sodium- and chloride-dependent glycine transporter 1 (Rattus norvegicus); experiment: Binding affinity to GlyT1 in rat brain thalamus at 0.03 to 0.04 nM preincubated for 20 mins in binding buffer before compound addition measured after 30 mins by autoradiography in presence of 0.01 mM NMDA receptor glycine site antagonist L-701,324 relative to control; type: tissue-based; details: tested as the 125I-labelled form
[5] = biological target: T1, Sodium- and chloride-dependent glycine transporter 1 (Rattus norvegicus); experiment: Binding affinity to GlyT1 in rat brain cerebellum at 0.03 to 0.04 nM preincubated for 20 mins in binding buffer before compound addition measured after 30 mins by autoradiography in presence of 0.01 mM GlyT1 inhibitor ALX5407 relative to control; type: tissue-based; details: tested as the 125I-labelled form; outline: as §1
[6] = biological target: T1, Sodium- and chloride-dependent glycine transporter 1 (Rattus norvegicus); experiment: Binding affinity to GlyT1 in rat brain thalamus at 0.03 to 0.04 nM preincubated for 20 mins in binding buffer before compound addition measured after 30 mins by autoradiography in presence of 0.01 mM GlyT2 inhibitor ORG25543 relative to control; type: tissue-based; details: tested as the 125I-labelled form
[7] = biological target: T1, Sodium- and chloride-dependent glycine transporter 1 (Rattus norvegicus); experiment: Binding affinity to GlyT1 in rat brain corpus callosum at 0.03 to 0.04 nM preincubated for 20 mins in binding buffer before compound addition measured after 30 mins by autoradiography in presence of 0.01 mM GlyT1 inhibitor HPCP relative to control; type: tissue-based; details: tested as the 125I-labelled form; outline: as §1
[8] = biological target: T1, Sodium- and chloride-dependent glycine transporter 1 (Rattus norvegicus); experiment: Binding affinity to GlyT1 in rat brain corpus callosum at 0.03 to 0.04 nM preincubated for 20 mins in binding buffer before compound addition measured after 30 mins by autoradiography in presence of 0.01 mM GlyT2 inhibitor ORG25543 relative to control; type: tissue-based; details: tested as the 125I-labelled form; outline: as §1
[9] = biological target: T1, Sodium- and chloride-dependent glycine transporter 1 (Rattus norvegicus); experiment: Binding affinity to GlyT1 in rat brain midbrain at 0.03 to 0.04 nM preincubated for 20 mins in binding buffer before compound addition measured after 30 mins by autoradiography relative to control; type: tissue-based; details: tested as the 125I-labelled form
[10] = biological target: T1, Sodium- and chloride-dependent glycine transporter 1 (Rattus norvegicus); experiment: Binding affinity to GlyT1 in rat brain hippocampus at 0.03 to 0.04 nM preincubated for 20 mins in binding buffer before compound addition measured after 30 mins by autoradiography in presence of GlyT1 inhibitor N-Me-SSR504734 relative to control; type: tissue-based; details: tested as the 125I-labelled form; outline: as §1
[11] = biological target: T1, Sodium- and chloride-dependent glycine transporter 1 (Rattus norvegicus); experiment: Binding affinity to GlyT1 in rat brain cerebral cortex at 0.03 to 0.04 nM preincubated for 20 mins in binding buffer before compound addition measured after 30 mins by autoradiography in presence of 10 mM GlyT1 substrate glycine relative to control; type: tissue-based; details: tested as the 125I-labelled form; outline: as §1
Mus musculus [12] = experiment: In vivo binding affinity to GlyT1 in ddY mouse brain striatum at 33.3 kBq, iv after 60 mins in presence of nonradioactive compound 2 mg/kg, iv administered 15 mins prior to compound administration relative to control; type: functional, organism-based; parameters: dose 2 mg/kg; details: tested as the 125I-labelled form
[13] = biological target: T1, Sodium- and chloride-dependent glycine transporter 1 (Rattus norvegicus); experiment: Binding affinity to GlyT1 in rat brain midbrain at 0.03 to 0.04 nM preincubated for 20 mins in binding buffer before compound addition measured after 30 mins by autoradiography in presence of 0.01 mM GlyT2 inhibitor ORG25543 relative to control; type: tissue-based; details: tested as the 125I-labelled form; outline: as §1
Spleen = experiment: Drug uptake in ddY mouse spleen at 11.1 kBq, iv after 15 min by gamma counting; type: ADME, organism-based; details: in vivo
Outline: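 Male ddY mice (6 weeks, 30–35 g) were given about 11.1 kBq of [125I]tracer in 0.1 mL i.v. via the tail vein. At each time point the animals were killed and organs dissected, weighed and gamma-counted. Uptake is expressed as % injected dose per gram of tissue, mean ± SD, n = 5–6.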

[14] = Metabolic stability in ddY mouse brain assessed as compound remaining at 185 kBq after 60 mins by radio-TLC; type: ADME, tissue-based; details: read-out: Stability
[15] = biological target: T2, Sodium- and chloride-dependent glycine transporter 1 (Rattus norvegicus, UniProt P28572); experiment: Binding affinity to GlyT1 in rat cortical brain homogenate after 60 mins by gamma counting; type: tissue-based
T2 sequence (P28572 whole entry): T1 sequence (whole entry)
Outline: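 Saturation binding on washed rat cortical membranes (25 µg protein) with [125I]tracer 0.1–20 nM in TB1 buffer (120 mM NaCl, 2 mM KCl, 1 mM CaCl2, 1 mM MgCl2, 10 mM HEPES, pH 7.5), 60 min at room temperature. Nonspecific binding defined with 10 µM unlabeled ligand. GF/B filtration with ice-cold buffer washes, gamma counting; Kd and Bmax from saturation analysis.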

Activity [1] [%] | Activity [2] [%] | Activity [4] [%] | Activity [5] [%] | Activity [6] [%] | Activity [7] [%] | Activity [8] [%] | Activity [9] | Activity [10] [%] | Activity [11] [%] | Activity [13] [%] | Drug uptake (Spleen) [% ID/g] | remaining at 1 h [14] [%] | Kd [15] [nM] | Structure (SMILES) | Activity (Mus musculus [3]) | Activity (Mus musculus [12])
47.6 | 92.5 | 87.1 | 43.1 | 99.7 | 19.7 | 98.2 | Active | 45.8 | 43.7 | 115 | – | – | – | CN1CCCC[C@H]1[C@@H](NC(=O)c1cccc(C(F)(F)F)c1I)c1ccccc1 | Active | Active
– | – | – | – | – | – | – | – | – | – | – | 5.5 | 89 | 1.58 | CN1CCCC[C@H]1[C@@H](NC(=O)c1cccc(C(F)(F)F)c1[125I])c1ccccc1 | – | –
